pKi: −log10 of the molar value. ≈ marks a conversion by molar mass, not a printed value. Calls of active or inactive are those of the source. The calls are words filed in the database; no cut-off is given here.
Tests used:
[1] = Half life in mouse serum by LC-MS analysis; type: ADME, cell-free
In short: (§1)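 Freshly prepared compound solutions (10 μM) incubated at 37 °C in PBS, mouse serum or mouse lung homogenate. Parent and released product followed by LC-MS, RP-HPLC on C18 with ammonium acetate pH 7.4/acetonitrile gradient, 365 nm detection. Half-life taken from disappearance over time.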

[2] = Solubility of the compound in HEPES buffer at pH 7.4 after 24 hrs; type: physicochemical
In short: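 Thermodynamic solubility in aqueous HEPES buffer, pH 7.4, 22 °C, after 24 h incubation; tested up to 30 mM.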

Mus musculus [3] = assay: Antiinflammatory activity in ovalbumin sensitized Balb/c mouse hypereosinophilia model assessed as inhibition of eosinophil recruitment at 30 nmol/kg administered intranasally 2 hrs prior to ovalbumin challenge measured 24 hrs post the last ovalbumin challenge by BAL analysis; type: functional; settings: inhaled or nasal
In short: (§2)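 8-day airway hypereosinophilia model in OVA-sensitized mice; OVA (10 μg in 25 μL saline, 12.5 μL/nostril) given intranasally on days 5, 6, 7 under ip ketamine 50 mg/kg/xylazine 3.33 mg/kg. Compound in PBS (25 μL) given intranasally 2 h before each challenge. BAL cell counts by hemocytometer plus Hemacolor-stained cytospin differentials (≥400 cells), as absolute numbers; n = 6 mice/group.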

Mus musculus [4] = assay: Antiinflammatory activity in ovalbumin sensitized Balb/c mouse hypereosinophilia model assessed as inhibition of lymphocyte recruitment at 30 nmol/kg administered intranasally 2 hrs prior to ovalbumin challenge measured 24 hrs post the last ovalbumin challenge by BAL analysis; type: functional, organism-based; in short: as §2
Mus musculus [5] = assay: Prodrug activation in ovalbumin sensitized Balb/c mouse hypereosinophilia model assessed as chalcone-4 release in lungs at 30 nmol/kg administered intranasally; type: organism-based; settings: in vivo, inhaled_or_intranasal
[6] = target: T1, C-X-C chemokine receptor type 4 (Homo sapiens, UniProt P61073); assay: Inhibition of EGFP-tagged human CXCR4 expressed in HEK293 cells assessed as inhibition of CXCL12-TR binding at 5 uM incubated for 5 mins prior to CXCL12-TR addition by FRET assay; type: cell-based
T1 sequence (P61073 whole entry): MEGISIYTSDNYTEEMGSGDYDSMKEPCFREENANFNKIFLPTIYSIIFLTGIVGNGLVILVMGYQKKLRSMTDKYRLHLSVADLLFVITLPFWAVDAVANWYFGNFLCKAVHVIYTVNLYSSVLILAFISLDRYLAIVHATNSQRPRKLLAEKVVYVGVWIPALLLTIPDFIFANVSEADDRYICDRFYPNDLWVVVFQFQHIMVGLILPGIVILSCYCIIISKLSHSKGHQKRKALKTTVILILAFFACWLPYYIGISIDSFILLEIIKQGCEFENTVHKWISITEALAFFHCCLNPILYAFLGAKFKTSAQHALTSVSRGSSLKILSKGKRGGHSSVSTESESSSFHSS
In short: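 Binding of Texas Red-labelled CXCL12 (100 nM) to EGFP-tagged CXCR4 read by FRET as real-time decline of EGFP emission at 510 nm. Compound tested at 5 μM; percent inhibition of binding reported.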

Mus musculus [7] = assay: Antiinflammatory activity in ovalbumin sensitized Balb/c mouse hypereosinophilia model assessed as inhibition of neutrophil recruitment at 30 nmol/kg administered intranasally 2 hrs prior to ovalbumin challenge measured 24 hrs post the last ovalbumin challenge by BAL analysis; type: functional, organism-based; in short: as §2
[8] = Half life in mouse lung homogenate by LC-MS analysis; type: ADME, tissue-based; in short: as §1
Mus musculus [9] = assay: Antiinflammatory activity in ovalbumin sensitized Balb/c mouse hypereosinophilia model assessed as inhibition of macrophage recruitment at 30 nmol/kg administered intranasally 2 hrs prior to ovalbumin challenge measured 24 hrs post the last ovalbumin challenge by BAL analysis; type: functional, organism-based; in short: as §2
[10] = Half life in PBS buffer by LC-MS analysis; type: physicochemical; in short: as §1
[11] = target: T1, C-X-C chemokine receptor type 4; assay: Inhibition of EGFP-tagged human CXCR4 expressed in HEK293 cells assessed as inhibition of CXCL12-TR binding incubated for 5 mins prior to CXCL12-TR addition by FRET assay; type: cell-based
Mus musculus [12] = assay: Antiinflammatory activity in ovalbumin sensitized Balb/c mouse hypereosinophilia model assessed as inhibition of eosinophil recruitment at 22 nmol/kg administered intranasally 2 hrs prior to ovalbumin challenge for 3 days; type: functional; in short: as §2
Mus musculus [13] = assay: Antiinflammatory activity in ovalbumin sensitized Balb/c mouse hypereosinophilia model assessed as inhibition of lymphocyte recruitment at 22 nmol/kg administered intranasally 2 hrs prior to ovalbumin challenge for 3 days; type: functional, organism-based; in short: as §2
Mus musculus [14] = assay: Antiinflammatory activity in ovalbumin sensitized Balb/c mouse hypereosinophilia model assessed as inhibition of neutrophil recruitment at 22 nmol/kg administered intranasally 2 hrs prior to ovalbumin challenge for 3 days; type: functional, organism-based; in short: as §2
Mus musculus [15] = assay: Antiinflammatory activity in ovalbumin sensitized Balb/c mouse hypereosinophilia model assessed as inhibition of macrophage recruitment at 22 nmol/kg administered intranasally 2 hrs prior to ovalbumin challenge for 3 days; type: functional, organism-based; in short: as §2
Mus musculus [16] = assay: Prodrug activation in ovalbumin sensitized Balb/c mouse hypereosinophilia model assessed as chalcone-4 release in lungs at 22 nmol/kg administered intranasally after 15 mins; type: organism-based; settings: in vivo, inhaled_or_intranasal, 0.25 h
In short: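 LC-MS detection of released parent chalcone in mouse lung tissue 15 min after intranasal dosing of prodrug.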

Mus musculus [17] = assay: Antiinflammatory activity in ovalbumin sensitized Balb/c mouse hypereosinophilia model assessed as inhibition of eosinophil recruitment administered intranasally 2 hrs prior to ovalbumin challenge for 3 days; type: functional, organism-based; in short: as §2

Row | Compound | half-life [1] | solubility at 24 h [2] | inhibition in vivo at 0.03 µmol/kg (Mus musculus [3]) | inhibition (Mus musculus [4]) | Drug metabolism (Mus musculus [5]) | inhibition [6] | inhibition (Mus musculus [7]) | half-life [8] | inhibition (Mus musculus [9]) | half-life [10] | pKi [11] | inhibition (Mus musculus [12]) | inhibition (Mus musculus [13]) | inhibition (Mus musculus [14]) | inhibition (Mus musculus [15]) | Drug metabolism (Mus musculus [16]) | IC50 (Mus musculus [17]) | inhibition in vivo at 0.022 µmol/kg (Mus musculus [12]; inhaled or nasal)
1 | COc1cc(/C=C/C(=O)c2ccc(Cl)cc2)ccc1OS(=O)(=O)[O-].[Na+] | > 10 h | 1430 µM | 69% | Active | Active | 4% | Active | 0.5 h | inactive | > 10 h | – | – | – | – | – | – | – | –
2 | COc1cc(/C=C/C(=O)c2ccc(Cl)cc2)ccc1O | > 10 h | 9 µM (≈ 2.6 µg/mL) | – | – | Active | 90% | – | > 6 h | – | > 10 h | 7.28 | inactive | inactive | inactive | inactive | – | – | –
3 | COc1cc(/C=C/C(=O)c2ccc(Cl)cc2)ccc1OP(=O)([O-])[O-].[Na+].[Na+] | 2 h | > 30000 µM | 64% | Active | Active | 5% | Active | < 0.25 h | inactive | > 10 h | – | – | Active | Active | inactive | Active | 10 nmol/kg | 56%
4 | COc1cc(/C=C/C(=O)c2ccc(Cl)cc2)ccc1OC(=O)[C@H](N)CO.Cl | < 0.0833 h | 42 µM | 67% | Active | Active | 15% | Active | < 0.0833 h | inactive | 0.2 h | – | – | – | – | – | – | – | –

Source: ChEMBL document CHEMBL2203198, “Prodrugs of a CXC Chemokine-12 (CXCL12) Neutraligand Prevent Inflammatory Reactions in an Asthma Model in Vivo” (ACS Med Chem Lett, 2012)
